Laboratory results from ChEMBL document CHEMBL4145485, “Design, synthesis, biological evaluation and docking studies of new 3-(4,5-dihydro-1H-pyrazol/isoxazol-5-yl)-2-phenyl-1H-indole derivatives as potent antioxidants and 15-lipoxygenase inhibitors” (Eur J Med Chem, 2018).
Values after ≈ are worked out from the molar mass of the structure shown.

Columns and labels:
[1] = Antioxidant activity assessed as inhibition of DPPH radical formation after 30 mins; assay type: functional
Summary of the method: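 Test compound at […] mixed 1:1 with […], kept dark at room temperature 30 min, absorbance read at 517 nm. Ascorbic acid as positive control, DMSO as blank. % scavenging taken against a no-compound control. IC50 by linear regression of the dose-response, in mg/mL, mean ± SD of three replicates.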

[2] = Inhibition of soybean 15-LOX using arachidonic acid or linoleic acid as substrate preincubated with enzyme followed by substrate addition up to 5 mins by chromogenic method; design: species or system Glycine max
Summary of the method: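 Kit-based assay: soybean LOX pre-mixed with test compound ([…], in DMSO), started with arachidonic or linoleic acid, shaken at least 5 min. Chromogen added to stop and develop, absorbance at 490–500 nm. Quercetin as positive control, DMSO as 100% activity, buffer as blank. IC50 from non-linear dose-response of % inhibition.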

[3] = Antioxidant activity in PBS buffer assessed as NO scavenging activity after 90 mins in presence of sodium nitroprusside by Griess assay; assay type: functional
Summary of the method: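 Test compound at […] mixed 1:1 with 10 mM sodium nitroprusside in PBS pH 7.4, held 90 min at room temperature. Equal volume of Griess reagent (1% sulphanilamide, 0.1% naphthyl ethylene diamine in 2.5% […]) added, absorbance at 546 nm. Ascorbic acid as positive control, DMSO as blank. IC50 by linear regression, mg/mL, mean ± SD of three.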

[4] = Antioxidant activity assessed as superoxide dismutase-like activity by measuring inhibition of xanthine oxidase-induced superoxide anion level measured ever 30 secs for 5 mins by NBT reduction assay; assay type: functional
Summary of the method: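 Kit-based assay at room temperature in cuvettes: reaction buffer, xanthine and NBT, then test compound ([…]), then xanthine oxidase. A550 read every 30 s from 30 s to 5 min 30 s. Rate per minute compared with a negative control gives % inhibition. IC50 from non-linear dose-response, mean ± SEM of three. Ascorbic acid as reference.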

[5] = Potency index, ratio of ascorbic acid IC50 to compound IC50 for antioxidant activity assessed as inhibition of DPPH radical; assay type: functional
[6] = system: Glycine max; experiment: Potency index, ratio of quercetin IC50 to compound IC50 for inhibition of soybean 15-LOX
[7] = Potency index, ratio of ascorbic acid IC50 to compound IC50 for antioxidant activity in PBS buffer assessed as NO scavenging activity; assay type: functional
[8] = Potency index, ratio of ascorbic acid IC50 to compound IC50 for antioxidant activity assessed as superoxide dismutase-like activity by measuring inhibition of xanthine oxidase-induced superoxide anion level; assay type: functional

SMILES	IC50 [1] [µg/mL]	IC50 [2] [µM]	IC50 [3] [µg/mL]	IC50 [4] [µM]	Ratio IC50 [5]	Ratio IC50 [6]	Ratio IC50 [7]	Ratio IC50 [8]
CC(=O)N1N=C(c2cccnc2)CC1c1c(-c2ccccc2)[nH]c2ccccc12 (configuration not stated)	37.97 (≈ 99.8 µM)	4.56	29.8	2.57	–	–	–	–
CN1N=C(c2ccncc2)CC1c1c(-c2ccccc2)[nH]c2ccccc12 (configuration not stated)	33.1 (≈ 93.9 µM)	9.32	37.1	5.41	–	–	–	–
O=C(c1ccccc1)N1N=C(c2ccncc2)CC1c1c(-c2ccccc2)[nH]c2ccccc12 (configuration not stated)	107.32 (≈ 243 µM)	5.14	52.54	4.27	–	–	–	–
O=C1O[C@H]([C@@H](O)CO)C(O)=C1O [ASCORBIC ACID]	23.4 (≈ 133 µM)	–	24.5	3.54	–	–	–	–
CC(=O)N1N=C(c2ccncc2)CC1c1c(-c2ccccc2)[nH]c2ccccc12 (configuration not stated)	98.54 (≈ 259 µM)	8.74	29.14	5.47	–	–	–	–
c1ccc(-c2[nH]c3ccccc3c2C2CC(c3cccnc3)=NN2)cc1 (configuration not stated)	13.61 (≈ 40.2 µM)	3.84	35.01	1.78	1.7	1.8	0.7	2
c1ccc(-c2[nH]c3ccccc3c2C2CC(c3cccnc3)=NO2)cc1 (configuration not stated)	60.7 (≈ 179 µM)	6.71	116.7	3.54	–	–	–	–
O=c1c(O)c(-c2ccc(O)c(O)c2)oc2cc(O)cc(O)c12 [QUERCETIN]	–	6.87	–	–	–	–	–	–
c1ccc(-c2[nH]c3ccccc3c2C2CC(c3ccncc3)=NO2)cc1 (configuration not stated)	59.94 (≈ 177 µM)	4.89	70.5	1.87	–	–	–	–
c1ccc(-c2[nH]c3ccccc3c2C2CC(c3ccncc3)=NN2)cc1 (configuration not stated)	15.83 (≈ 46.8 µM)	6.54	20.99	3.24	–	–	–	–
c1ccc(-c2[nH]c3ccccc3c2C2CC(c3cccs3)=NN2)cc1 (configuration not stated)	18.3 (≈ 53.3 µM)	9.41	24.04	6.51	–	–	–	–
O=C(c1ccccc1)N1N=C(c2cccnc2)CC1c1c(-c2ccccc2)[nH]c2ccccc12 (configuration not stated)	48.21 (≈ 109 µM)	7.23	50.33	4.62	–	–	–	–
c1ccc(-c2[nH]c3ccccc3c2C2CC(c3cccs3)=NO2)cc1 (configuration not stated)	117.5 (≈ 341 µM)	7.51	233.4	4.26	–	–	–	–
